Measured values as given in ChEMBL document CHEMBL4396897, “Potent 5-Cyano-6-phenyl-pyrimidin-Based Derivatives Targeting DCN1-UBE2M Interaction” (J Med Chem, 2019).
Calls of active or inactive are those of the source. The rule behind the calls is not given here.

Legend:
[1] = biological target: T1, NEDD8-activating enzyme E1 catalytic subunit (Homo sapiens) (UniProt Q8TBC4); assay: Inhibition of NEDD8-activating enzyme E1C (unknown origin) assessed as effect on NEDD8/UBE2M complex formation up to 100 uM pre-incubated for 10 mins followed by Mg-ATP addition after 60 mins by SDS-PAGE analysis
T1 sequence (whole entry): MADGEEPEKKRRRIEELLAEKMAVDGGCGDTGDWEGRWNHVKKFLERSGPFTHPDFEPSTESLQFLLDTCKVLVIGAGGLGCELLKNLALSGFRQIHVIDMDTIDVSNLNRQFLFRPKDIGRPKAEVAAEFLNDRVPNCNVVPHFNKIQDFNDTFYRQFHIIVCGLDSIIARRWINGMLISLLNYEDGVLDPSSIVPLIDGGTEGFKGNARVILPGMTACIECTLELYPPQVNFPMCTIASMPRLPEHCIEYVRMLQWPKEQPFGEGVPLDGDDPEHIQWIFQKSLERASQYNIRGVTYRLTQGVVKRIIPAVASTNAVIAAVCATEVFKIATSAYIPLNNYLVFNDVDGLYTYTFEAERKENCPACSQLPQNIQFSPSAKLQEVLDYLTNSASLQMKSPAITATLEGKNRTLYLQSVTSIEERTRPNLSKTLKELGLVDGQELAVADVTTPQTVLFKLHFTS
Procedure, shortened: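 Cell-free NEDD8~UBE2M formation: NEDD8 E1 mixed with NEDD8, UBE2M and compound (10 and 20µM reference inhibitor, or 1, 10 and 100µM test compound) in reaction buffer, 10 min at room temperature. Started with Mg-ATP, incubated 60 min at 37°C, then 1mM DTT and non-reducing loading buffer added. Resolved on 12% SDS-PAGE.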

A549 [2] = assay: Induction of apoptosis in human A549 cells assessed as early apoptotic cells at 2.5 uM after 48 hrs by Annexin V-FITC/propidium iodide staining based flow cytometry (reference value: 3.63%); assay type: functional
A549 [3] = assay: Antiproliferative activity against human A549 by MTT assay; assay type: functional, cell-based; conditions: TDE = time-dependent effect
A549 [4] = assay: Induction of apoptosis in human A549 cells assessed as early apoptotic cells at 10 uM after 48 hrs by Annexin V-FITC/propidium iodide staining based flow cytometry (reference value: 3.63%); assay type: functional
SMMC-7721 = assay: Antiproliferative activity against human SMMC7721 after 72 hrs by MTT assay; assay type: functional, cell-based; conditions: SMMC-7721, 72 h
Procedure, shortened: (§1)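 MTT viability assay: cells seeded at 2~5×10^3 per well, exposed to serial dilutions of compound for 72h, then MTT (5 mg/mL in PBS) added for 4h at 37°C. Formazan dissolved in DMSO and read at 490nm. IC50 reported as mean ± SD of three independent experiments.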

DCN1-like protein 1 [5] = biological target: T2, DCN1-like protein 1 (Homo sapiens, UniProt Q96GG9); assay: Binding affinity to N-terminal His6-tagged recombinant human DCN1 expressed in Escherichia coli BL21-AI assessed as reduction in DCN1-FAM-labelled N-terminal acetylated UBE2M (1 to 12 residues) protein-protein interaction after 30 mins by fluorescence polarization competitive binding assay
A549 [6] = assay: Induction of apoptosis in human A549 cells assessed as viable cells at 2.5 uM after 48 hrs by Annexin V-FITC/propidium iodide staining based flow cytometry (reference value: 92.9%); assay type: functional; conditions: A549, 48 h, read-out: Activity
DCN1-like protein 5 = biological target: T3, DCN1-like protein 5 (Homo sapiens, UniProt Q9BTE7); assay: Binding affinity to N-terminal GST tagged recombinant DCN5 (unknown origin) (47 to 237 residues) expressed in Escherichia coli BL21(DE3) assessed as reduction in DCN1/FAM-labelled N-terminal acetylated UBE2M (1 to 21 residues) protein-protein interaction after 30 mins by HTRF assay
T3 sequence (Q9BTE7 whole entry): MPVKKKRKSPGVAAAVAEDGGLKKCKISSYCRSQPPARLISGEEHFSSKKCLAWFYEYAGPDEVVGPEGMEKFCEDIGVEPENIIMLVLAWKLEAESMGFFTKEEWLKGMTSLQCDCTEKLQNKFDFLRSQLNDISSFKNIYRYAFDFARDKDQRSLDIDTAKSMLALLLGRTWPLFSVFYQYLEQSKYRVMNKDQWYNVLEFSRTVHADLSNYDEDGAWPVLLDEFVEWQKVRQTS
Procedure, shortened: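 HTRF competition: 5nM GST-tagged DCN (1-5) and 5nM AcUBE2M1-21-biotin peptide, with streptavidin-XL665 and anti-GST cryptate, in 100mM phosphate buffer pH 6.5 with 0.02% Tween-20. Cocktail pre-incubated 30min at room temperature, compound added, then 30min more. Excitation 320nm, emission 615/665nm. Ki from three independent repeats, mean ± SD.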

DCN1-like protein 1 [7] = biological target: T2, DCN1-like protein 1; assay: Binding affinity to N-terminal GST tagged recombinant human DCN1 (58 to 259 residues) expressed in Escherichia coli BL21(DE3) assessed as reduction in DCN1-FAM-labelled N-terminal acetylated UBE2M (1 to 21 residues) protein-protein interaction after 30 mins by HTRF assay
NCI-H1975 [8] = assay: Effect on NQO1 accumulation in human NCI-H1975 cells transfected with DCN1 siRNA3 by densitometric method; assay type: functional, cell-based
Procedure, shortened: (§2)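 H1975 or PC9 cells seeded in 6-well plates for 16-24h, transfected with DCN1 siRNA#3 by lipofection, with or without compound, and collected three days later. Western blot for Cullin3, DCN1, NRF2, HO-1 and NQO1, with densitometry normalized to GAPDH. Three individual experiments, means ± SD.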

A549 [9] = assay: Induction of apoptosis in human A549 cells assessed as viable cells at 10 uM after 48 hrs by Annexin V-FITC/propidium iodide staining based flow cytometry (reference value: 92.9%); assay type: functional; conditions: A549, 48 h, read-out: Activity
NCI-H1975 [10] = assay: Induction of apoptosis in human NCI-NCI-H1975 cells assessed as necrotic cells at 10 uM after 48 hrs by Annexin V-FITC/propidium iodide staining based flow cytometry (reference value: 0.94%); assay type: functional
NCI-H1975 [11] = assay: Effect on NRF2 accumulation in human NCI-H1975 cells transfected with DCN1 siRNA3 by densitometric method; assay type: functional, cell-based; procedure, shortened: as §2
PC-3 = assay: Antiproliferative activity against human PC3 after 72 hrs by MTT assay; assay type: functional, cell-based; conditions: PC-3, 72 h; procedure, shortened: as §1
PC-9 = assay: Antiproliferative activity against human PC9 by MTT assay; assay type: functional, cell-based; procedure, shortened: as §1
NCI-H1975 [12] = assay: Induction of apoptosis in human NCI-NCI-H1975 cells assessed as early apoptotic cells at 5 uM after 48 hrs by Annexin V-FITC/propidium iodide staining based flow cytometry (reference value: 2.47%); assay type: functional
A549 [13] = assay: Inhibition of colony formation in human A549 cells after 7 days by crystal violet staining based microscopic analysis; assay type: functional, cell-based
Procedure, shortened: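 H1975, PC9 and A549 cells seeded at 1×10^3 cells per well and cultured overnight, then given fresh medium with compound at 0, 0.625, 1.25, 2.5, 5 or 10μM for 7 days. Cells fixed, stained with 0.1% crystal violet and imaged by microscopy; dye then dissolved and read on a plate reader. Three experiments; means ± SD.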

T2 sequence (Q96GG9 whole entry, the tested form may be a part): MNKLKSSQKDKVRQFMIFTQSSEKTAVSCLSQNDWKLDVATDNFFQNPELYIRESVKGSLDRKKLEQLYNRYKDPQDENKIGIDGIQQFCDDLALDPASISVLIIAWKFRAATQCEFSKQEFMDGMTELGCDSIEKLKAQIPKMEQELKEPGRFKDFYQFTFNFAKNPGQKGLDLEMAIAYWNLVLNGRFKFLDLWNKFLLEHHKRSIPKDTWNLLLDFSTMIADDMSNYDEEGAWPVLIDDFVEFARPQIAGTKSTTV

Q: Which inhibition [1] does the source give for C#CCSc1nc(Sc2nccs2)c(C#N)c(-c2ccc(C)cc2)n1 here?
A: inactive

Q: What about the Activity (A549 [2]) of the same compound?
A: 6.21%

Q: What about the Activity (A549 [3]) of the same compound?
A: Tde

Q: What about the Activity (A549 [4]) of the same compound?
A: 2.52%

Q: And the IC50 (SMMC-7721)?
A: 2450 nM

Q: What about the IC50 (DCN1-like protein 1 [5]) of the same compound?
A: 26.9 nM

Q: And the Ki (DCN1-like protein 1 [5])?
A: 20.8 nM

Q: And the viability at 2.5 µM (A549 [6])?
A: 82.2%

Q: What about the Ki (DCN1-like protein 5) of the same compound?
A: 2140 nM

Q: And the IC50 (DCN1-like protein 1 [7])?
A: 15.7 nM

Q: What about the Ki (DCN1-like protein 1 [7]) of the same compound?
A: 13.7 nM

Q: What about the Activity (NCI-H1975 [8]) of the same compound?
A: inactive

Q: And the viability at 10 µM (A549 [9])?
A: 15.7%

Q: And the Activity (NCI-H1975 [10])?
A: 2.74%

Q: And the Activity (NCI-H1975 [11])?
A: inactive

Q: What about the IC50 (PC-3) of the same compound?
A: 1620 nM

Q: And the IC50 (PC-9)?
A: 1110 nM

Q: What about the Activity (PC-9; TDE = time-dependent effect) of the same compound?
A: Tde

Q: What about the Activity (NCI-H1975 [12]) of the same compound?
A: 28.4%

Q: And the inhibition (A549 [13])?
A: Dose-dependent effect
